Scp-1 inhibitor: Scp-1 (human) phosphatase inhibition. Recombinant Scp1, phosphopeptide, malachite green phosphate absorbance. inhibition, % at 20 µM. actives 0.88% (n = 340,000). AID 493091;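 active = inhibition above about 50% at 20 µM, limit read from the data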;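 also: plate controls were DMSO wells with enzyme for no effect and wells lacking enzyme for full effect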
Target sequence (Q9GZU7 76-261 limits assumed): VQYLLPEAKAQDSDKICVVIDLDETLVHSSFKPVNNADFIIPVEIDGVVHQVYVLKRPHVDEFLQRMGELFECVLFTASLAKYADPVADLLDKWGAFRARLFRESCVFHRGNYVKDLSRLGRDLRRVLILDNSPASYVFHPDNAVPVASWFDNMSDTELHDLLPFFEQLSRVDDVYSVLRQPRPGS
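Incubation: 45 min enzyme reaction at room temperature / System: truncated SCP-1 phosphatase (76-261aa) / Reagent: Phospho 17-mer peptide substrate / Buffer or medium: Acidic Tris acetate buffer with magnesium and detergent / Signal: absorbance at 630 nm / Doses: one concentration, 20 µM, with 1.0% DMSO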
DNMT1 block: inhibitors of human DNMT1; P26358; actives 0.83% (n = 360,000); DNMT1 molecular beacon, Hinp1I cleavage, fluorescence; inhibition (reported as % activation of signal), % at 10 µM; AID 588458; in the data active = inhibition above about 50%
LMPTP inh: LMPTP (human) inhibition; P24666; inhibition, % at 20 µM; actives 0.22% (n = 360,000); recombinant LMPTP-A, OMFP fluorogenic substrate, fluorescence intensity;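 active = compounds that cut the enzyme signal by at least half of the control window in the single-dose screen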;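 also: plate controls were DMSO wells with enzyme plus substrate for no effect and substrate without enzyme for full effect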
Target sequence (P24666 whole entry, looked up): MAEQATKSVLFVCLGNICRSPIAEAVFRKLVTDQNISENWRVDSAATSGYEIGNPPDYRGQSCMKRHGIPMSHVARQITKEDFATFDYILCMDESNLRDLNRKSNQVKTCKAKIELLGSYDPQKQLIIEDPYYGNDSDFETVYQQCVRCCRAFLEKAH
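Test system: LMPTP-A phosphatase enzyme. Amount: LMPTP-A at 0.625 nM final in the reaction. Reagent: OMFP substrate, 400 µM final. Times: 50 min at room temperature. Signal: endpoint fluorescence intensity from OMFP dephosphorylation. Read-out basis: % inhibition. Benchmarks: no-enzyme and uninhibited controls.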
STEP inh: blocks human striatal-enriched tyrosine phosphatase; actives 0.25% (n = 360,000); recombinant STEP, OMFP fluorogenic substrate, fluorescence; AID 588621; inhibition, % at 20 µM;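 active = inhibition at 20 µM, scaled per plate between control wells, above about 37%, limit read from the data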;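 also: 0% = DMSO with enzyme and substrate and 100% = substrate only without enzyme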
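System: STEP (striatal-enriched tyrosine phosphatase) enzyme, cell-free; medium: Bis-Tris pH 6.0 buffer with DTT, detergent; dosing: 20 µM, 1% DMSO; times: reaction 20 min, ambient temperature; detection: fluorescence, 480/540 nm; read-out basis: normalized % inhibition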
GRK2 aptamer HTS: human GRK2 inhibition via aptamer displacement | P25098 | bead flow cytometry, FAM-aptamer displacement from GRK2 | inhibition of aptamer binding, % at 10 µM | actives 0.59% (n = 330,000) | AID 488847;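 active = inhibition of aptamer binding above 40%, roughly 3 SD of noise, on plates passing a quality check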;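 also: median bead fluorescence of bound FAM aptamer so fluorescent compounds give negative values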
SUMO1 PPI mod: SUMO1-SIM interaction modulation; SUMO1 binding to a labelled peptide, TR-FRET, 1 h; inhibition, % at 20 µM; actives 0.33% (n = 360,000); AID 602429; in the data active = inhibition above about 37%
Target sequence (P63165 whole entry, looked up): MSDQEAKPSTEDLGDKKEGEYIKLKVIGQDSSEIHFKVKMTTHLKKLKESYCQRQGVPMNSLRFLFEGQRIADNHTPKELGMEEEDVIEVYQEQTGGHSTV
Scp1 confirm: confirmation of human Scp-1 phosphatase inhibitors | shares compounds with Scp-1 inhibitor | recombinant SCP-1 catalytic domain, phosphate release, malachite green absorbance | inhibition, % at 20 µM | actives 61% (n = 2,500) | AID 540281;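 also: plate controls were DMSO with enzyme for no effect and buffer wells lacking enzyme for full effect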
Scp-1 MG ctr: counter-screen for Scp-1 inhibitors: colorimetric interference; Colorimetric interference counterscreen, malachite green absorbance 630 nm; 2,500 tested, under 10 active; apparent inhibition (interference), % at 20 µM; shares compounds with Scp-1 inhibitor;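 also: compounds added after enzyme reaction finished so only phosphate colour detection is probed; plate controls were DMSO wells with completed Scp-1 reaction for no effect and substrate wells lacking enzyme for full effect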
Scp-1 Tm shift: binds human Scp-1, shifting its melting temperature | shares compounds with Scp-1 inhibitor | Recombinant SCP1, Sypro Orange thermal shift Tm | thermal shift relative to vanadate control, % at 40 µM | actives 25% (n = 1,500) | AID 540329;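 active = substances whose mean melting-temperature shift, as a percentage of the reference inhibitor's shift, reaches about 5.3%, limit read from the data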;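 also: 0% = Tm of DMSO wells and 100% = Tm with sodium orthovanadate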
DNMT1 interf DR: shows spectral interference in the DNMT1 beacon assay. 200 tested, under 10 active. AID 602382. IC50, µM. molecular beacon fluorescence, spectral interference counter-screen. shares compounds with DNMT1 block; call rule not given here
DNMT1 inh conf: confirmation of human DNMT1 inhibitors | shares compounds with DNMT1 block | DNMT1 molecular beacon HinP1I cleavage, fluorescence | inhibition, % at 10 µM | actives 8% (n = 2,300);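 active = average inhibition of at least 30% in the single-concentration confirmation test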
DNMT1 interf: shows spectral interference in the DNMT1 beacon assay | shares compounds with DNMT1 block | actives 1% (n = 2,300) | DNMT1 molecular beacon spectral interference counterscreen, fluorescence 485/520 | activation (fluorescence interference), % at 10 µM | AID 602387;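 active = activation of at least 30% at 10 µM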;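 also: DNMT1 catalytic domain with a HinP1I cleavage step and a FAM/dabcyl DNA beacon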
* hit, by the source's call; · = no result shown. The list is not random: actives were taken first. Their share in the collection is about 2.1%.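 The calls were made as follows, unless noted: active = inhibition of at least 30% at 20 µM; inactive = the rest.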

SMILES | Scp-1 inhibitor | DNMT1 block | LMPTP inh | STEP inh | GRK2 aptamer HTS | SUMO1 PPI mod | Scp1 confirm | Scp-1 MG ctr | Scp-1 Tm shift | DNMT1 inh conf | DNMT1 interf | others
COc1ccc(-c2noc(CCCCC(=O)N3CCN(c4cc(C)ccc4C)CC3)n2)cc1 | 9.2 | -7.0 | 8.2 | 1.0 | 0.0 | 2.6 | · | · | · | · | ·
Cc1ccccc1CSCC(=O)NC(=O)NCc1ccco1 | 56.4* | 76.2* | 12.2 | 7.4 | 2.0 | 5.7 | 73.3* | -6.5 | -15.4 | -0.2 | 5.4
Cc1ccc(C(=O)N/N=C\c2cccc(OC(=O)c3cccc(F)c3)c2)cn1 | -7.4 | -1.2 | 0.5 | 3.3 | 0.0 | -11.9 | · | · | · | · | ·
Cc1ccc(-c2cc(C(F)(F)F)c(C#N)c(=O)[nH]2)cc1 | -3.9 | 0.4 | -0.5 | -0.6 | 1.0 | 6.5 | · | · | · | · | ·
N=C1S/C(=C\c2ccccc2F)C(=O)N1c1ccc(F)cc1 | 87.5* | 60.1* | 38.3 | 18.5 | 0.0 | -2.6 | -5.9 | -9.3 | · | 2.7 | -1.0
C=C(C)C(=O)Nc1cccc(C2=NOC3(C2)C[C@@H](C(N)=O)N(C(=O)/C(C)=C/C)C3)c1 (stereo partly drawn) | 99.4* | 109.7* | -2.1 | 8.5 | 94.0* | 98.2* | 68.5* | -7.9 | -6.9 | 101.5* | -1.7 | DNMT1 interf DR=>99
Cc1c(C(=O)O)cccc1-c1ccc(/C=N/n2cnnc2)o1 | 67.5* | 58.5* | 0.5 | 27.0 | 25.0 | -6.1 | 37.5* | -14.7 | -18.0 | 7.1 | -0.3
Cc1ccc(NC(=O)CSc2nc3ccccc3c(=O)n2CCCC(=O)NCCCN2CCOCC2)cc1 | -4.2 | -0.6 | 0.6 | -3.5 | 0.0 | -1.0 | · | · | · | · | ·
O=C(Cc1cccs1)Nc1ccc(S(=O)(=O)N2CCCCC2)cc1 | 89.4* | 57.4* | 17.6 | 3.7 | 0.0 | 2.4 | 64.2* | -19.7 | 6.6* | 8.1 | 4.1
CC(=O)Nc1cc(-c2nn(C)c(=O)c3ccccc23)ccc1N1CCOCC1 | -4.3 | 3.6 | -0.5 | -3.7 | 0.0 | -7.0 | · | · | · | · | ·
CN(C)c1ccc(-c2ccnc3c2CC(C)(C(=O)NCc2cccc(Cl)c2)O3)cc1 (stereo not drawn) | · | -15.6 | 3.6 | 0.0 | · | -3.1 | · | · | · | · | ·
O=C(COC(=O)c1c2c(nc3ccccc13)/C(=C\c1ccco1)CC2)NC1CCCC1 | 90.7* | 97.3* | 65.2* | 17.5 | · | 41.8* | 61.0* | -14.2 | 15.1* | 20.1 | -2.4
O=C(CSc1ccccn1)Nc1ccc2c(c1)C(=O)c1ccccc1C2=O | 107.5* | 87.0* | 49.0 | 40.7* | 4.0 | 35.3 | 68.8* | 0.1 | 7.8* | 12.8 | -6.3
CCOC(=O)N1CCN(c2ncnc3c2oc2nc(C(C)C)c4c(c23)CCC4)CC1 | -7.0 | -2.2 | 4.5 | 1.7 | 0.0 | 4.4 | · | · | · | · | ·
COc1ccc(N2CCN(C(=O)COC(=O)CC(NC(N)=O)c3ccc(Cl)cc3)CC2)cc1 (stereo not drawn) | · | -1.1 | -1.8 | -1.9 | · | 1.8 | · | · | · | · | ·
O=C1Nc2ccc(S(=O)(=O)NCc3ccccn3)c3cccc1c23 | 86.1* | 53.6* | 13.0 | 16.4 | · | -8.9 | 61.0* | -6.0 | -8.3 | 1.5 | 4.2
Cc1ccccc1NC(=O)CSc1ccsc1[N+](=O)[O-] | 72.2* | 104.4* | 49.8 | 18.1 | 16.0 | 6.1 | 62.3* | -15.1 | 13.6* | 49.5* | -2.0 | DNMT1 interf DR=>99
Cc1ccnc(NS(=O)(=O)c2ccc(NC(=O)Cc3cccs3)cc2)n1 | 59.9* | 89.5* | 14.4 | 0.7 | 5.0 | 15.1 | 73.3* | -5.4 | 6.8* | 22.1 | -3.4 | DNMT1 interf DR=>99
CCOC(=O)C1C(C(=O)OC)=C(c2ccc(OC)cc2)c2ccccc2N1S(=O)(=O)C(F)(F)F (stereo not drawn) | -1.3 | 3.1 | 0.9 | 0.2 | 2.0 | -20.1 | · | · | · | · | ·
Cc1cc(OC(C)C(=O)NCC(O)c2ccccc2)c2c(C)c(C)c(=O)oc2c1 (stereo not drawn) | 3.5 | -0.4 | -0.9 | -1.2 | 1.0 | -6.6 | · | · | · | · | ·
COc1cc(NC(=O)COC(=O)c2ccc(S(=O)(=O)N3CC(C)CC(C)C3)cc2)c(C)cc1[N+](=O)[O-] (stereo not drawn) | 66.9* | 55.8* | 1.4 | 2.1 | 0.0 | 10.4 | 34.8* | -10.4 | 0.6 | 0.0 | -0.6
COC(=O)c1ccc2nc(-c3cccc(Br)c3)c(Cc3ccccc3)n2c1 | · | · | 6.4 | · | · | -3.2 | · | · | · | · | ·
O=C(COC(=O)c1ccc(F)c(S(=O)(=O)N2CCCCC2)c1)NCc1ccc(F)cc1 | -8.7 | -3.0 | 1.4 | -0.4 | 5.0 | 1.6 | · | · | · | · | ·
O=C(/C=C/c1ccc(Cl)c([N+](=O)[O-])c1)Nc1ccc(N2CCCC2)cc1 | 88.1* | 87.6* | 10.7 | 8.5 | 32.0 | -1.9 | 77.3* | -14.0 | 6.0* | 2.0 | -1.2
COc1ccc(N=C2NC(=O)/C(=C\c3ccco3)S2)cc1 | 88.5* | 70.2* | 40.1 | 6.3 | 3.0 | -10.3 | 51.9* | -12.3 | 1.7 | 8.3 | 29.8
SMILES | Scp-1 inhibitor | DNMT1 block | LMPTP inh | STEP inh | GRK2 aptamer HTS | SUMO1 PPI mod | Scp1 confirm | Scp-1 MG ctr | Scp-1 Tm shift | DNMT1 inh conf | DNMT1 interf | others
O=C(Nc1sc2c(c1C(=O)O)CCC2)c1ccccc1 | 58.1* | 82.2* | 8.9 | 23.1 | 21.0 | 10.2 | 53.8* | -14.8 | 6.6* | 0.2 | 6.8
COc1ccc(-c2ccc(N3C(c4cc(OC)cc(OC)c4)=Cc4ccc(OC)cc4C3CC(C)=O)cc2)cc1 (stereo not drawn) | · | · | 5.1 | · | · | -1.5 | · | · | · | · | ·
O=C(NCc1cccc(CNC(=O)C(=O)NCc2ccco2)c1)C(=O)NCc1ccco1 | 91.5* | 91.1* | 55.9* | 9.8 | 33.0 | 2.9 | 64.8* | -8.4 | -12.3 | 19.0 | 3.9
CCCc1cc(=O)oc2cc(OCC(=O)Nc3ccccn3)ccc12 | 34.8 | 0.6 | -1.5 | -0.1 | 0.0 | 19.2 | · | · | · | · | ·
CC1CCCCC1NC(=O)COC(=O)c1c2c(nc3ccccc13)/C(=C\c1ccco1)CC2 (stereo not drawn) | 50.2* | 85.4* | 50.4* | 24.3 | · | 22.3 | 60.5* | -8.2 | 9.4* | 10.3 | 1.8
COc1ccc(C)cc1S(=O)(=O)NC(C)C(=O)NC1CC1 (stereo not drawn) | -2.2 | 0.7 | -0.2 | -0.3 | 0.0 | 2.1 | · | · | · | · | ·

Compound activity as filed in PubChem.
